Bioassay records deposited in PubChem by several laboratories.
MDM2 E3 inh: Mdm2 E3 ligase (human) inhibition; Q00987; cell-based MDM2 ubiquitination luciferase reporter, 2 h; 0 = plate control, 100 = twice control, blank-subtracted; signal enhancement, % at 5 µM; 0.11% of 210,000 active;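 active means signal enhancement of 30% or more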;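 further: luminescence tracks abundance of the self-degrading MDM2-luciferase fusion protein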
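Assay system: stable mammalian line carrying autodegrading MDM2–luciferase fusion reporter; amount: 2000 cells seeded into each well; buffer or medium: DMEM; benchmarks: plate control and blank wells; signal: luciferase luminescence; timing: 2 h compound exposure at 37 °C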
Rad51 HR inh: Rad51 (human) homologous recombination inhibition; 0.085% of 200,000 active; hRad51 DNA strand exchange, fluorescence dequenching; inhibition, % at 10 µM; AID 1385;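 active means inhibition above 40% at the single screening dose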;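 further: 0% = DMSO control wells and 100% = blanks with heterologous ssDNA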
Target sequence (Q06609 whole entry, looked up): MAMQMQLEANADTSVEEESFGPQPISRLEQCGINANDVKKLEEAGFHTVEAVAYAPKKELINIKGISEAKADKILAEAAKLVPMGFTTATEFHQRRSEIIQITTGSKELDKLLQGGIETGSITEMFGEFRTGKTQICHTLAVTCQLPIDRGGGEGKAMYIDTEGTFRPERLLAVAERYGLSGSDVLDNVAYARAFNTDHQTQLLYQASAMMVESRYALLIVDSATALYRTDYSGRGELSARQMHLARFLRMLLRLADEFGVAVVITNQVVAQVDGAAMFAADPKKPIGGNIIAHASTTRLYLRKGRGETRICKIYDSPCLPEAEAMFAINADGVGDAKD
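Assay system: Human Rad51 nucleoprotein filaments preassembled on unlabelled ssDNA | Reagent: Donor/quencher-labelled 47-bp dsDNA substrate | Doses: One concentration, 10 µM final | Times: 37 °C 15-min filament assembly, 30-min compound preincubation, 15-min exchange | Technique: Fluorescein emission 520 nm, excitation 485 nm | Benchmarks: Plate control and blank wells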
PERK inh: blocks human PERK kinase. Q9NZJ5. inhibition, % at 5.6 µM. CHO PERK-DD fusion, SEAP luminescence translation reporter. 0.17% of 220,000 active;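 active means inhibition above the mean inhibition of all tested compounds plus 3 SD, set separately per screening campaign, cut at about 2.9% in these data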;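 further: PERK kinase domain activated by AP20187 dimerizer at 100 nM; 0% = DMSO with dimerizer and 100% = rapamycin at 8.4 µM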
PKD1 kinase inh: inhibitors of human PKD1 kinase. inhibition, % (no concentration beside the values). PKD1 kinase fluorescence polarization assay. 0.056% of 200,000 active. Q15139; in the data active means inhibition above about 50%
Hck-Nef inh: inhibitors of human Hck kinase activated by Nef. P08631. Recombinant Hck-YEEI plus Nef, Z-Lyte FRET kinase assay. inhibition, % at 20 µM. 0.68% of 220,000 active. AID 463187;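 active means Hck-Nef kinase inhibition above about 50%, limit read from the data; inactive means inhibition below that limit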;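 further: 0% = DMSO with Hck plus Nef and 100% = Hck alone without Nef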
H9c2 TAG inh: inhibitors of triacylglycerol accumulation. H9c2 cells, Nile Red lipid (TAG) fluorescence; cells loaded with 200 µM oleic acid. 0.66% of 230,000 active. AID 651582. inhibition, % at 12.5 µM;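 active means pattern-corrected inhibition of lipid staining of at least 50% with the nuclear-stain viability signal not falling by more than 50%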;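 further: 0% = DMSO wells and 100% = triacsin C control wells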
H9c2 TAG conf: confirmation of triacylglycerol accumulation inhibitors; shares compounds with H9c2 TAG inh; H9c2 lipid accumulation, Nile Red fluorescence; cells loaded with 200 µM oleic acid; inhibition, % at 12.5 µM; 71% of 990 active; AID 651629;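 active means mean inhibition across replicates of 40% or more; inactive means mean inhibition below 40%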;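 further: plate controls were DMSO only wells for no effect and Triacsin C treated wells for full effect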
Active calls of the source: *; . = not tested or not shown. A selection: hits, their analogues and other compounds. The true share with any hit is near 1.3%.

SMILES | MDM2 E3 inh | Rad51 HR inh | PERK inh | PKD1 kinase inh | Hck-Nef inh | H9c2 TAG inh | H9c2 TAG conf
COc1cccc(Nc2nc(-c3sc(NC(=O)c4ccccc4)nc3C)cs2)c1 | -8.9 | 4.1 | -1.0 | 11.6 | -0.7 | 14.6 | .
Cc1ccc(OCC(O)CN2CC3(C)CC2CC(C)(C)C3)cc1 (stereo unspecified) | -18.3 | -1.2 | 0.0 | -5.3 | 2.3 | . | .
c1ccc(Oc2nc(-c3ccccn3)nc3ccccc23)cc1 | -8.2 | 17.9 | -0.7 | . | 3.1 | 72.5* | 50.9*
O=C(CN1C(=O)NC2(CCOc3ccccc32)C1=O)c1ccc(Br)cc1 (stereo unspecified) | . | . | . | . | . | 23.6 | .
CC(Sc1nc(NCc2ccccc2)nc(N2CCOCC2)n1)C(=O)Nc1ccccc1 (stereo unspecified) | 2.9 | 7.9 | -2.2 | 1.2 | 7.1 | 70.0* | 46.6*
CC(C)(C)C(=O)NC(=S)NCc1ccccc1 | -2.5 | 6.5 | 0.1 | 4.3 | -0.7 | . | .
COc1ccc(Cn2c(O)c(C=Nc3ccccc3C(=O)O)c3ccccc3c2=O)cc1 | -8.5 | -9.4 | -0.1 | . | 23.5 | -9.0 | .
CCCCNc1c(-c2ccc(-c3ccc(C(C)=O)cc3)c(OC)c2)nc2cc(C)ccn12 | . | . | . | . | . | 58.0* | 41.2*
COC(=O)c1cc(=O)n(CCc2ccc(OC)cc2)c(=Nc2ccc(F)c(Cl)c2)s1 | -4.7 | 5.5 | 0.5 | 7.2 | 0.2 | 5.1 | .
O=C1NC(c2cccc3ccccc23)Nc2ccc(Cl)cc21 (stereo unspecified) | . | . | . | . | . | 52.1* | 36.5
Cc1cccc(C(=O)OCc2cncs2)c1 | -31.9 | 11.2 | 0.2 | 0.7 | -16.1 | -16.5 | .
O=C(c1ccoc1)N1CCN(c2cc(-c3ccncc3)nc3cc(-c4cccc(Cl)c4)nn23)CC1 | . | . | . | . | . | 62.9* | 49.4*
O=C(N/N=C/c1ccc(Cl)cc1)c1n[nH]c2c1CCCC2 | -4.0 | 9.4 | 0.3 | . | 24.3 | 58.8* | 37.0
CCCC(C)c1nnc(NC(=O)C2CCCO2)s1 (stereo unspecified) | -6.5 | -13.5 | -1.1 | 0.1 | -8.8 | . | .
Cc1cc(C(=O)CSc2nnc(NCc3ccccc3)s2)c(C)n1C | -17.6 | -5.5 | -0.4 | -11.5 | 1.8 | 51.3* | 27.1
O=C(COc1ccc(Cl)cc1Cl)NN=C1c2ccccc2-c2ccccc21 | 2.2 | . | 1.2 | 5.8 | 2.4 | 50.7* | 20.8
COC(=O)CSc1nc(SC)nc2c1sc1nc(-c3ccco3)c3c(c12)CC(C)(C)OC3 | . | . | . | . | . | 14.6 | .
CCc1nc2c(OCc3ccc(Cl)cc3)cccn2c1N(C)C(=O)c1ccc2c(c1)OCO2 | . | . | . | . | . | 5.9 | .
COC(=O)N/N=C/c1cc(N=Nc2ccccc2Cl)ccc1O | -1.0 | . | 0.1 | . | 31.0 | 0.2 | .
Cc1ccc(-n2nc(-c3cccnc3)cc2C(=O)N2CCOCC2)c(C)c1 | 8.1 | -8.4 | -2.0 | -6.2 | 0.6 | -5.0 | .
CNC(=O)COc1ccc(S(=O)(=O)Nc2ccc(C)cc2)cc1 | -8.1 | 13.7 | 0.8 | . | 16.6 | 8.6 | .
NC(=O)c1ccccc1NC(=O)Nc1ccc(F)c(Cl)c1 | -13.1 | 1.2 | 0.3 | 3.6 | 18.7 | 11.6 | .
COc1cccc(NC(=O)N2CCc3nc(Nc4ccc(C(C)C)cc4)ncc3C2)c1 | . | . | . | . | . | 70.6* | 83.4*
COc1ccccc1-c1cc(NC=O)c2ncc(-c3cccc(C(=O)N(C)C)c3)n2c1 | . | . | . | . | . | 58.8* | 68.2*
O=C(c1ccoc1)N1CCN(c2cc(-c3ccccc3)nc3cc(-c4ccc(Br)cc4)nn23)CC1 | . | . | . | . | . | 75.3* | 65.4*
COc1cc(-c2cc(NC=O)c3ncc(-c4cccc(C(=O)N(C)C)c4)n3c2)cc(OC)c1OC | . | . | . | . | . | 58.2* | 71.6*
COC(=O)[C@@]1(Cc2ccccc2)[C@H]2C(=O)N(Cc3ccccc3)C(=O)[C@H]2[C@H]2CN=C(SCc3ccc(Cl)cc3)N21 | . | . | . | . | . | 51.1* | 70.9*
Cc1ccc(NS(=O)(=O)c2cccc(C(=O)Nc3cccnc3)c2)c(C)c1 | . | . | . | . | . | -7.9 | .
COc1ccc(-n2cc(CN3CCCC3)c(-c3cccc(F)c3)n2)cc1 | 3.7 | -18.3 | 0.7 | 3.5 | -9.5 | 80.1* | 24.9
